SENP7 block – SENP7 protease inhibitors, primary screen, biochemical, luminescence, uHTS | Sentrin-specific protease 7 (Homo sapiens), Q9BQF6 | recombinant SENP7, Z-RLRGG-aminoluciferin luminescence, 40 min | inhibition, % at 5 µM | actives 1.5% (n = 330,000) | AID 434973, 2010;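 active = inhibition above about 50% at the single test dose, limit read from the data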
Target sequence (Q9BQF6 706-1050 limits assumed): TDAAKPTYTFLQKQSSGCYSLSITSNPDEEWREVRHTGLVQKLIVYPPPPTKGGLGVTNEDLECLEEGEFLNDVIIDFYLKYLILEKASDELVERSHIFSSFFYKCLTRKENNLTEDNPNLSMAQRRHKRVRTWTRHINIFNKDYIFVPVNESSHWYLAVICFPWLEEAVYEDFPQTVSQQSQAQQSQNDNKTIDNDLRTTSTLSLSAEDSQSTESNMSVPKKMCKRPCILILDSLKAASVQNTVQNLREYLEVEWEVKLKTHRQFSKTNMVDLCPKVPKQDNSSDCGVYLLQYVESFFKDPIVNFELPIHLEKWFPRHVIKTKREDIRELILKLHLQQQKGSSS
SENP1 FRET inh – human SENP1 catalytic domain inhibitors, primary screen, biochemical, FRET, uHTS; Sentrin-specific protease 1 (Homo sapiens), Q9P0U3; recombinant SENP1 catalytic domain, CyPet-SUMO1-YPet FRET cleavage; inhibition, % at 10 µM; actives 0.21% (n = 360,000); AID 624204, 2012;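 active = inhibition at least 30% at 10 µM, raw YFP signal under a set limit, fluorescence ratio 0.5 to 1.5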
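Compound: 10 µM single point, 0.5% DMSO; Test system: hSENP1 catalytic domain, recombinant; Timing: 50 min reaction at room temperature; Technique: FRET, CFP and YFP emission; Control set: no-enzyme wells low, DMSO-plus-enzyme wells high control.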
SENP8 block-1 – human SENP8 protease inhibitors, primary screen, biochemical, fluorescence, Nedd8 protein substrate, uHTS; Sentrin-specific protease 8 (Homo sapiens), Q96LD8; recombinant SENP8; inhibition, % at 20 µM; actives 0.64% (n = 360,000); AID 602440, 2012; in the data active = inhibition mostly above about 40%, no sharp cut-off; inactive = mostly below about 27%
Target sequence (Q96LD8 whole entry, looked up): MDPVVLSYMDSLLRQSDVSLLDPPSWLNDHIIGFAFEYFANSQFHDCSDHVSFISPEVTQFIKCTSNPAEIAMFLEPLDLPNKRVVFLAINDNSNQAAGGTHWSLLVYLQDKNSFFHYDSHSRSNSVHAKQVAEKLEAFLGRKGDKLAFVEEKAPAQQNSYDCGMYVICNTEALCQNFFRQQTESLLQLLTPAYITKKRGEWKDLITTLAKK
NRP1-CendR mod – modulators of CendR peptide binding to NRP-1, primary screen, biochemical, fluorescence polarization, uHTS; FAM-RPARPAR peptide binding to NRP-1; inhibition, % at 25 µM; actives 0.85% (n = 360,000); AID 602438, 2012;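 active = inhibition or corrected inhibition above about 18%, plus a signal ratio from 0.5 to 1.5, limit read from the data, passing the limit was not always enough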
SENP8 block-2 – SENP8 protease inhibitors, primary screen, biochemical, luminescence. Sentrin-specific protease 8 (Homo sapiens), Q96LD8. purified SENP8, Z-RLRGG-aminoluciferin cleavage. inhibition, % at 10 µM. actives 1.2% (n = 330,000); in the data active = inhibition above about 50%
SENP6 inh – SENP6 protease inhibitors, primary screen, biochemical, luminescence, uHTS; Sentrin-specific protease 6 (Homo sapiens), Q9GZR1; Recombinant SENP6 catalytic domain, aminoluciferin luminescence; inhibition, % at 10 µM; actives 1.8% (n = 330,000); AID 2599, 2010;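 active = inhibition above about 50% at the single tested dose, limit read from the data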
Hits are given with their value; 0 = inactive; - = no result given; ! = a repeat was not active. This is a sample that favours compounds with a hit; in the whole collection about 3.3% have one here.

SMILES	SENP7 block	SENP1 FRET inh	SENP8 block-1	NRP1-CendR mod	SENP8 block-2	SENP6 inh
CC(=O)CSc1nc2ccccc2o1	0	0	0	0	0	0
Cc1nc(-c2ccccc2)sc1C(=O)CSc1ccccc1	0	0	0	28	0	0
COCOc1cccc(CN2CCC2(C)C(=O)Nc2ccc(OC)c(OC)c2)c1 (stereo unspecified)	-	0	0	0	-	-
O=C(Nc1ccccc1)c1sc(Cl)nc1-c1ccccc1	0	0	0	0	0	0
C[C@@H]1CC=C[C@H]2[C@H]1C(=O)N(Cc1ccccc1)[C@H]2c1ccc(/C=C/c2ccccc2)cc1F	0	0	0	29.1	0	0
COc1ccc(N(CC(=O)NCc2ccco2)C(=O)CCC(=O)Nc2ccccn2)cc1	0	0	0	21.0	0	0
CCOc1ccc(CCNC(=O)COC(=O)CSc2ccc(C)cc2)cc1OCC	0	0	0	0	0	0
CC(=O)c1c(C)[nH]c(C(=O)OCC(=O)NCc2ccc(Cl)cc2)c1C	0	0	0	0	0	0
COc1ccc(/C=N/NC(=O)c2ccccc2Cl)cc1CSc1nc2ccccc2s1	0	0	0	31	0	0
O=C1c2cc(Cl)ccc2OC2(CCNCC2)C12CC(c1ccccc1)=NO2 (stereo unspecified)	0	0	0	0	0	0
CCOc1ccc(/C=C2\SC(=S)NC2=O)cc1OC	0	0	0	0	0	0
CC(C)(C)OC(=O)N1CCN(C(=O)c2[nH]cnc2C(=O)NCC(=O)OCc2ccccc2)CC1	0	0	0	0	0	0
CCCCN(C)S(=O)(=O)c1ccc(C(=O)Nc2nnc(C3=COCCO3)o2)cc1	0	0	0	30	0	0
N#Cc1c(N)sc(=S)c2c1CCN(Cc1ccccc1)C2	79.1	-	-	-	96.4	94.2
CC(C)C(=O)N1CCCC1(C)C(=O)Nc1ccccc1 (stereo unspecified)	-	0	0	0	-	-
Cc1c(C(=O)N2CCOCC2)c(S(=O)(=O)Nc2cccc(C#N)c2)c(C)n1C	0	0	0	22	0	0
CCc1c(C)nc2ncnn2c1N1CCCC(C(=O)NCc2ccc3c(c2)OCO3)C1 (stereo unspecified)	0	0	0	0	0	0
COc1ccc(NC(=O)/C=C/c2cccc(F)c2)cn1	0	0	0	19.1	0	0
CCn1c(/C=N/Nc2ccc(C(=O)O)cc2)nc2ccccc21	0	0	0	0	0	0
COc1cccc(/C=N/Nc2ccc([N+](=O)[O-])cn2)c1O	98	0	0	0	84	90
O=C(N/N=C/c1ccc(N2CCOCC2)cc1)c1ccccn1	55	0	0	0	0	56
CCOC(=O)c1ccc(NC(=O)C2(c3ccccc3)CCOCC2)cc1	0	0	0	30.9	0	0
C#CCOCCOCCOCCNc1nc(N2CCN(C(=O)Cn3cc(CCCN=C(N)N)nn3)CC2)nc(N2CCN(C(=O)Cn3cc(CC(C)O)nn3)CC2)n1 (stereo unspecified)	-	0	0	25.1	-	-
CCCC(=O)N1CCC1(C)C(=O)Nc1ccc(-n2cccc2)cc1 (stereo unspecified)	-	0	0	0	-	-
O=C(c1ccc(-c2cccc(C(F)(F)F)c2)o1)N1CCCC(C(F)(F)F)C1 (stereo unspecified)	0	0	0	21.5	0	0
SMILES	SENP7 block	SENP1 FRET inh	SENP8 block-1	NRP1-CendR mod	SENP8 block-2	SENP6 inh
Cn1c(=O)ccc2ccccc21	-	0	0	0	-	-
CC(C)(C)C(C(=O)NCc1ccccc1)N1CCN(C(=O)C2CCCO2)CC1 (stereo unspecified)	-	0	0	0	-	-
Cc1cccnc1NC(=O)CN1C(=O)NC(C)(c2ccc3ccccc3c2)C1=O (stereo unspecified)	0	0	0	28	0	0
COC(=O)c1c(N)n(CCCN2CCOCC2)c2nc3ccccc3nc12	0	0	0	0	0	0
Cc1cc(C)c(C(=O)COC(=O)[C@H](C)Nc2ccc(C(F)(F)F)cc2[N+](=O)[O-])c(C)c1	0	0	0	0	0	0
CN(C)c1ccc(Nc2nc(N)c3ccccc3n2)cc1	99	0	0	0	95	96
CCCCc1nnc(NC(=O)CC(=O)Nc2ccccc2C(=O)O)s1	0	0	0	0	0	0
Cc1noc(C)c1C(=O)Nc1ccc(F)cc1	0	0	0	41	0	0
Cc1cc(C)c2c(c1)-c1c(ssc1=S)C(C)(C)N2C(=O)CSc1nncn1C	0	0	0	0	0	0
Cc1ccc(/C=C2/SC(=O)NC2=S)o1	0	0	0	53	0	0
O=C(O)c1cccc(S(=O)(=O)Nc2ccccc2Oc2ccccc2)c1	-	0	0	0	-	-
CC1(C(=O)NS(=O)(=O)C2CC2)CCN(C(=O)COc2ccc(Cl)cc2Cl)C1 (stereo unspecified)	-	0	0	0	-	-
COc1ccccc1N1CCN(C(CNC(=O)c2ccc3c(c2)OCO3)c2cccnc2)CC1 (stereo unspecified)	0	0	0	29.0	0	0
O=C(OCc1cc2ccccc2[nH]c1=O)c1ccncc1	0	0	0	31.8	0	0
CC(C)Cn1[nH]c2c3c(ccc2c1=O)C(=O)c1ccccc1C3=O	0	0	42.7	0	0	0
CCOC(=O)c1cc(CC)sc1NC(=O)CCC(=O)O	0	0	0	0	0	0
COCCCn1cc(CN2CC(N3CCN(Cc4ccccc4F)CC3)CS2(=O)=O)nn1 (stereo unspecified)	-	0	0	0	-	-
O=C(CCN1C(=O)/C(=C/c2ccco2)SC1=S)Nc1ccc(C(=O)O)c(O)c1	0	0	0	0	0	0
CCCc1ccc(C(O)c2ncc(-c3ccccc3)[nH]2)cc1 (stereo unspecified)	-	0	0	0	-	-
COc1cc(=O)n(C)c2ccccc12	0	0	0	0	0	0
NC(=Nc1nc(-c2ccccn2)cc2ccccc12)c1ccccn1	-	0	0	0	-	-
N#Cc1ccsc1NC(=O)COC(=O)c1ccc(Br)o1	0	0	0	0	0	0
C[C@@H]1CC=C[C@H]2[C@H]1C(=O)N(Cc1ccccc1)[C@H]2c1ccc(-c2ccc(F)cc2)cc1F	0	0	0	0	0	0
Cc1nn(-c2ccccc2)c(N2CCCCC2)c1/C=N/NC(=O)c1ccncc1	0	0	0	0	0	0
COc1ccc(NC(=O)N(CCO)Cc2cc3c(C)cc(C)cc3[nH]c2=O)cc1	0	0	0	0	0	0
C=CCOC1=CS(=O)(=O)N(Cc2ccc(Br)cc2)c2ccc(Br)cc21	0	0	0	0	-	-
O=C(NCCCN1CCCC(O)C1)c1cc(COc2ccc(F)cc2F)on1 (stereo unspecified)	0	0	0	39.7	0	0
CCOC(=O)N1CCN(C(=O)CNC(=O)c2ccc(Br)cc2)CC1	0	0	0	26.9	0	0

Screens deposited in PubChem by Sanford-Burnham Center for Chemical Genomics.
